{"source": "ChEMBL document CHEMBL4477235", "about": "“Evolution of a Novel, Orally Bioavailable Series of PI3Kδ Inhibitors from an Inhaled Lead for the Treatment of Respiratory Disease” (J Med Chem, 2016)", "key": {"[1]": {"assay": "AUC(infinity) in Wistar Han rat at 1 mg/kg", "format": "ADME, organism-based", "parameters": "dose 1 mg/kg, time infinity", "conditions": "in vivo"}, "[2]": {"biological_target": "Mitogen-activated protein kinase kinase kinase 5 (Homo sapiens, UniProt Q99683)", "sequence (Q99683 whole entry)": "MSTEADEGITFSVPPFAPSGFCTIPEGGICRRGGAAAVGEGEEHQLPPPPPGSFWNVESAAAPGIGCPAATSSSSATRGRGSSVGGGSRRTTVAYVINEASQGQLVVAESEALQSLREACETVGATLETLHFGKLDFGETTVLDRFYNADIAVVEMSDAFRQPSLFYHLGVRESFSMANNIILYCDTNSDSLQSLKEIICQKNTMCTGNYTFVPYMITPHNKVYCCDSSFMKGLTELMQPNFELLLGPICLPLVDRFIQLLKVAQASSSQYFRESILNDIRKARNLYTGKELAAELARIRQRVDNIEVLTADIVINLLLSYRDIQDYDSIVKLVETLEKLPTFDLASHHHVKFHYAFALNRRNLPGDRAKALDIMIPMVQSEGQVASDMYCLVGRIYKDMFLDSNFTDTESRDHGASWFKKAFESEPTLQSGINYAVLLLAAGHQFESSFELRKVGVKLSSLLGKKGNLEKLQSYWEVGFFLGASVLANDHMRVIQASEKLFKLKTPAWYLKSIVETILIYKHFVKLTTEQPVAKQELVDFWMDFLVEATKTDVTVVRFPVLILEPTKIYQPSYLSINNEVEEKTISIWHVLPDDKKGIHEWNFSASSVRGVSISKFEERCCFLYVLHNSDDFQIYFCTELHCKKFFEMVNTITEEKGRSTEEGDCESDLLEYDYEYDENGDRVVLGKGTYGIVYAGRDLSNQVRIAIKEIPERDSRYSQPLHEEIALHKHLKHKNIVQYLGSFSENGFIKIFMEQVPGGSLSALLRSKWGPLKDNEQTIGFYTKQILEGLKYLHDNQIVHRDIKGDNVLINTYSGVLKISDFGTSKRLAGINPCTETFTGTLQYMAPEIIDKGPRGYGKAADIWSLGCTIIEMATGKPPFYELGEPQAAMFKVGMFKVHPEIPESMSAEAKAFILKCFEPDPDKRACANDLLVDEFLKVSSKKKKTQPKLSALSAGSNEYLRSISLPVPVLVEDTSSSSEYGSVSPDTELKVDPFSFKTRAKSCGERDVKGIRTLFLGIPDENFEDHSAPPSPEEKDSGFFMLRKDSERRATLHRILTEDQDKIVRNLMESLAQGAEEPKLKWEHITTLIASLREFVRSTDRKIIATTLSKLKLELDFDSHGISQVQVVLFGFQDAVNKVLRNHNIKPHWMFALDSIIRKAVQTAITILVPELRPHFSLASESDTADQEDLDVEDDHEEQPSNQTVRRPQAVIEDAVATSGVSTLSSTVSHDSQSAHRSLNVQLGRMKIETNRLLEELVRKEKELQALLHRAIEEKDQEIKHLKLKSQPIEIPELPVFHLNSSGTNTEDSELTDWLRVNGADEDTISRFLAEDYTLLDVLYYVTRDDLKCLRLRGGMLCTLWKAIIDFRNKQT", "assay": "Inhibition of ASK1 (unknown origin)"}, "[3]": {"biological_target": "Mitogen-activated protein kinase 14 (Homo sapiens, UniProt Q16539)", "assay": "Inhibition of P38alpha (unknown origin)"}, "[4]": {"assay": "Half life in Sprague-Dawley rat at 1 mg/kg, iv by LC-MS/MS analysis", "format": "ADME, organism-based", "conditions": "in vivo", "procedure,_shortened": "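Male Sprague Dawley rats (n = 2/route), intravenous dose as a solution in DMSO/PEG200/water (5:45:50 v/v/v) at 2 mL/kg. Serial tail-vein blood sampling over 0–7 h. LC–MS/MS quantification of parent. Noncompartmental analysis.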"}, "[5]": {"assay": "Volume of distribution at steady state in Sprague-Dawley rat at 3 mg/kg, po or 1 mg/kg, iv measured up to 7 hrs by LC-MS/MS analysis", "format": "ADME, organism-based", "conditions": "in vivo, read-out: Vdss", "procedure,_shortened": "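Male Sprague Dawley rats, n = 2 per route, were dosed discretely at 3 mg/kg orally or 1 mg/kg intravenously. The dosing solution was DMSO/PEG200/water (5:45:50 v/v/v). Serial tail-vein blood samples were taken over 0–7 h, and parent compound was quantified by LC–MS/MS. Parameters were estimated by noncompartmental analysis.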"}, "Sphingosine kinase 2": {"biological_target": "Sphingosine kinase 2 (Homo sapiens, UniProt Q9NRA0)", "assay": "Inhibition of SPHK2 (unknown origin)"}, "[6]": {"biological_target": "T1, Phosphatidylinositol 4,5-bisphosphate 3-kinase catalytic subunit delta isoform (Homo sapiens, UniProt O00329)", "T1 sequence (O00329 whole entry)": "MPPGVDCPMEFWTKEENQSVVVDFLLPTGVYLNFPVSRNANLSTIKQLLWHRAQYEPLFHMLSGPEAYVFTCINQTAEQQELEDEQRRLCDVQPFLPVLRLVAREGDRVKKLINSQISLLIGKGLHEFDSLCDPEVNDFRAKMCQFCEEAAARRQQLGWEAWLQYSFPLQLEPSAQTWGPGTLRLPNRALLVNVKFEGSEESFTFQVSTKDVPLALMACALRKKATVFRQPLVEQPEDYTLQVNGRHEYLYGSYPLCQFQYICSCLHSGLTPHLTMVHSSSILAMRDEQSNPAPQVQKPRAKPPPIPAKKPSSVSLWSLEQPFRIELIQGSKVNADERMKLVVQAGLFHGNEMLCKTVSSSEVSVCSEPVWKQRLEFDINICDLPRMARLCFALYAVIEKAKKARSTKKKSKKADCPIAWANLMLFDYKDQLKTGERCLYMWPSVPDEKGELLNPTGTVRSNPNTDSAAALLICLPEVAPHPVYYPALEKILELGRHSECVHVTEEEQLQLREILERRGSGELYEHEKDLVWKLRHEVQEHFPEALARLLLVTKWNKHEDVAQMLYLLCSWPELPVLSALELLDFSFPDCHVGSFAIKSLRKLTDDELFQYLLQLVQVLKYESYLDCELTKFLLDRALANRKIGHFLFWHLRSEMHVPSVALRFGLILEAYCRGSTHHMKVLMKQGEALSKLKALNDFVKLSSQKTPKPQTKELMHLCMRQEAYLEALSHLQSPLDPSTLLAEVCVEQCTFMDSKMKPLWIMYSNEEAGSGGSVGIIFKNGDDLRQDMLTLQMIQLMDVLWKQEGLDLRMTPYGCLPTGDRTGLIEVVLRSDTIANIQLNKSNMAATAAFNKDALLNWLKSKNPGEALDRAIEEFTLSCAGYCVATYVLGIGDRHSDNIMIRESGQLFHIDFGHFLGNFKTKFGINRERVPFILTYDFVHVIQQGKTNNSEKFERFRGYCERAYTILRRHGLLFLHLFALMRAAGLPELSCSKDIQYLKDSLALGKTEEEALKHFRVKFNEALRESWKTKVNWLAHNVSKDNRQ"}, "[7]": {"assay": "Drug uptake in Wistar Han rat blood at 1 mg/kg measured 1 hr post dose", "format": "ADME, organism-based", "conditions": "read-out: Drug uptake"}, "[8]": {"biological_target": "Phosphatidylinositol 4-kinase alpha (Homo sapiens, UniProt P42356)", "assay": "Inhibition of PIK4A (unknown origin)"}, "[9]": {"biological_target": "Glycogen synthase kinase-3 beta (Homo sapiens, UniProt P49841)", "assay": "Inhibition of GSK3beta (unknown origin)"}, "[10]": {"biological_target": "Diacylglycerol kinase zeta (Homo sapiens, UniProt Q13574)", "assay": "Inhibition of DAGK zeta (unknown origin)"}, "[11]": {"assay": "Fraction unbound in Brown Norway rat acute OVA model of TH2-driven lung inflammation at 9 mg/kg, po pretreated for 30 mins followed by OVA challenge measured 1 hr post dose by HPLC analysis", "format": "ADME, organism-based", "conditions": "in vivo", "procedure,_shortened": "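Unbound concentration at 1 h post-dose estimated by an internal algorithm from binding to HPLC columns coated with HSA and α-glycoprotein.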"}, "[12]": {"biological_target": "Phosphatidylinositol 4-kinase beta (Homo sapiens, UniProt Q9UBF8)", "sequence (Q9UBF8 whole entry)": "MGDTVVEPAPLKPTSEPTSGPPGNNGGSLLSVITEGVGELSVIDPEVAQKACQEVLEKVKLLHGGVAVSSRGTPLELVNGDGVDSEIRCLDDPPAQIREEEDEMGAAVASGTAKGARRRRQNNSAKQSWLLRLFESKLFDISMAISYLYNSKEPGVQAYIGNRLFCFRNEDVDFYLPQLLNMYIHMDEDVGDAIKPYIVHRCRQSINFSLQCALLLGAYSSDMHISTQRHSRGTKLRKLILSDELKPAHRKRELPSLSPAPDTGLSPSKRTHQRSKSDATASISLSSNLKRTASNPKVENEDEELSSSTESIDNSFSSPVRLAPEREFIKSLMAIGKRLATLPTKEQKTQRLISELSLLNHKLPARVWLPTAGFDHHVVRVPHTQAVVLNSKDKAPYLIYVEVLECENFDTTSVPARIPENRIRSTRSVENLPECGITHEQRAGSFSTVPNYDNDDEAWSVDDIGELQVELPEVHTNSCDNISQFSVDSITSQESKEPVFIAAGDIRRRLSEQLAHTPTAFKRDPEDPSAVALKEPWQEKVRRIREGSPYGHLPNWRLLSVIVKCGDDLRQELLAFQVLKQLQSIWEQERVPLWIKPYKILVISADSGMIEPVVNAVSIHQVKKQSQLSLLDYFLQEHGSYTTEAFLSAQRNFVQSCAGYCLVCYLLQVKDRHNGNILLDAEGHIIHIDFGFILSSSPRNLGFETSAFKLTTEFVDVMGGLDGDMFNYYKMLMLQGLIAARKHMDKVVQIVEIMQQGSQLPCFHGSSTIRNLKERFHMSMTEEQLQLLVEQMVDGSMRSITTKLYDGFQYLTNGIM", "assay": "Inhibition of PIK4B (unknown origin)"}, "[13]": {"assay": "AUC(infinity) in Brown Norway rat acute OVA model of TH2-driven lung inflammation at 9 mg/kg, po pretreated for 30 mins followed by OVA challenge", "format": "ADME, organism-based", "parameters": "dose 9 mg/kg, route oral, time infinity", "conditions": "in vivo", "procedure,_shortened": "(§1)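 Male Brown Norway rats weighing 250–300 g were sensitised intraperitoneally with 10 μg OVA plus 20 mg Al(OH)₃ in 1 mL on days 1 and 7. On day 21 or 28 they were challenged intratracheally with 0.2 mL OVA under isoflurane. Compound was dosed orally 30 min before challenge. Blood exposure was measured in the same animals, with the 1 h post-dose concentration also recorded.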"}, "[14]": {"assay": "AUC(infinity) in Sprague-Dawley rat at 3 mg/kg, po measured up to 7 hrs by LC-MS/MS analysis", "format": "ADME, organism-based", "parameters": "dose 3 mg/kg, time infinity, route oral", "conditions": "in vivo, 7 h", "procedure,_shortened": "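Male Sprague Dawley rats (n = 2/route), oral dose in DMSO/PEG200/water (5:45:50 v/v/v) at 6 mL/kg. Serial tail-vein bleeds over 0–7 h. Parent compound quantified by LC–MS/MS. Parameters from noncompartmental analysis.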"}, "[15]": {"biological_target": "Phosphatidylinositol 4-phosphate 3-kinase C2 domain-containing subunit beta (Homo sapiens, UniProt O00750)", "sequence (O00750 whole entry, the tested form may be a part)": "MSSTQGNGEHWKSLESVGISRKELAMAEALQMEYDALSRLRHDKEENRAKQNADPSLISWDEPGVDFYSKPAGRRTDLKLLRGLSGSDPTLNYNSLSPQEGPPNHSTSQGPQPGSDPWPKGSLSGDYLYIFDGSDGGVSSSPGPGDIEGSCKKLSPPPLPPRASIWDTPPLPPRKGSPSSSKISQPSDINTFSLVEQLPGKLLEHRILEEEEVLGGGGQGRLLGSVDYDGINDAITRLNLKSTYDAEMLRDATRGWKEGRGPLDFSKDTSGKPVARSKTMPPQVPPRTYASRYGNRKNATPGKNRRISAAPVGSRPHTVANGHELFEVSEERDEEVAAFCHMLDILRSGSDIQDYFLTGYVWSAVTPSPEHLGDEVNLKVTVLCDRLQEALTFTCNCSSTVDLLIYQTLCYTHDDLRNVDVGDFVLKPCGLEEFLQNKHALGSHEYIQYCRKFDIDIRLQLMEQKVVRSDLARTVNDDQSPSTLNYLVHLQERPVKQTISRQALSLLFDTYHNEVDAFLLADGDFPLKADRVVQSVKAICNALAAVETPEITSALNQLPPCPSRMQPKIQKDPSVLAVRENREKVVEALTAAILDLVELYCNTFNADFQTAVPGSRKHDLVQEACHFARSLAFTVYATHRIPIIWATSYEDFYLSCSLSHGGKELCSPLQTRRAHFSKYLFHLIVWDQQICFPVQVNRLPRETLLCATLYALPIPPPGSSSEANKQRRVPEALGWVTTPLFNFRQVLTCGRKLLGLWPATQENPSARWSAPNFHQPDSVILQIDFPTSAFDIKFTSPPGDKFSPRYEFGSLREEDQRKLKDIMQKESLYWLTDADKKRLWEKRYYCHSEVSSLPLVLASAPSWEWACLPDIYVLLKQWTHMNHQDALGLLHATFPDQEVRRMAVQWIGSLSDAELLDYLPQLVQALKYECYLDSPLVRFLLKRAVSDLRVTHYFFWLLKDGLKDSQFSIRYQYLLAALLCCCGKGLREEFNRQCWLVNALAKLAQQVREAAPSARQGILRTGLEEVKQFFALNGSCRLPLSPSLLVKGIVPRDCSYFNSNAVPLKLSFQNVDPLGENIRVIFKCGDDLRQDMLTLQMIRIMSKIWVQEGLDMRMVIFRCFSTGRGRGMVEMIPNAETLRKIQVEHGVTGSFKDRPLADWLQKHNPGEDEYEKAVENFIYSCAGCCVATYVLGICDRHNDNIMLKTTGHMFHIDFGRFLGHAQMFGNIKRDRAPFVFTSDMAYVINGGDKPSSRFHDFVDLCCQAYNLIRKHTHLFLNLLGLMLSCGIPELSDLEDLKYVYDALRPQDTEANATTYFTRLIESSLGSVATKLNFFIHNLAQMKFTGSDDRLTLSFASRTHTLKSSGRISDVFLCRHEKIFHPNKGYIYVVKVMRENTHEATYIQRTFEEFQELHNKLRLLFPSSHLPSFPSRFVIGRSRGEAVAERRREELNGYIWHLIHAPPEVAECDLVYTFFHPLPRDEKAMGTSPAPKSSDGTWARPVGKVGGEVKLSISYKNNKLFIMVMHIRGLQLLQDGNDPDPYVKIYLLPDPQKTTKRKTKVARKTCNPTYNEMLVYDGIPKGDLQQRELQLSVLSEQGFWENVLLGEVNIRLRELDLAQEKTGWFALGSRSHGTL", "assay": "Inhibition of PIK3C2B (unknown origin)"}, "[16]": {"biological_target": "Phosphatidylinositol 4-kinase type 2-alpha (Homo sapiens, UniProt Q9BTU6)", "assay": "Inhibition of PI4K2A (unknown origin)"}, "[17]": {"assay": "AUC(infinity) in Brown Norway rat acute OVA model of TH2-driven lung inflammation at 3 mg/kg, po pretreated for 30 mins followed by OVA challenge", "format": "ADME, organism-based", "parameters": "dose 3 mg/kg, time infinity, route oral", "conditions": "in vivo", "procedure,_shortened": "as §1"}, "[18]": {"assay": "Inhibition of DAGK (unknown origin)", "parameters": "species or system Homo sapiens"}, "[19]": {"biological_target": "Tyrosine-protein kinase BTK (Homo sapiens, UniProt Q06187)", "assay": "Inhibition of BTK (unknown origin)"}, "[20]": {"biological_target": "3',5'-cyclic-AMP phosphodiesterase 4B (Homo sapiens, UniProt Q07343)", "sequence (Q07343 whole entry)": "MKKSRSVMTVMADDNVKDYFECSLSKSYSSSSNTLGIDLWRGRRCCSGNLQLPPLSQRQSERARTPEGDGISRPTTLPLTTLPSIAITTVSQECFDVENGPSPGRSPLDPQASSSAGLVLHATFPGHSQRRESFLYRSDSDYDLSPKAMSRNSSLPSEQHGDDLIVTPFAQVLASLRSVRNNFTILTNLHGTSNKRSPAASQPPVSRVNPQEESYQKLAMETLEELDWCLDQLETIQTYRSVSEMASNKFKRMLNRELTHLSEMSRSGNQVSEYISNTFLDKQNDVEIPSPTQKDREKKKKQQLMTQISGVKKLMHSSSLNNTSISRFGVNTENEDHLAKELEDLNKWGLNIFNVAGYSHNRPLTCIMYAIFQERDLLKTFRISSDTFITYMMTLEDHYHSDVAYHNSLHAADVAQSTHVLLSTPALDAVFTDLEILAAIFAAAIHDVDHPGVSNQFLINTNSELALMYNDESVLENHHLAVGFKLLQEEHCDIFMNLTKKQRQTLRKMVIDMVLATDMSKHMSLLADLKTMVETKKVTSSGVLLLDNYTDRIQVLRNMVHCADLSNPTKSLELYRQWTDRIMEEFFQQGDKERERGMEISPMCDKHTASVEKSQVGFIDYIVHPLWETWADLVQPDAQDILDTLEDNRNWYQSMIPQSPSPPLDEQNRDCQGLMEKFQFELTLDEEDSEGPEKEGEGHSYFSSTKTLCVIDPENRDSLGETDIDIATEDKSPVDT", "assay": "Inhibition of PDE4B (unknown origin)"}, "[21]": {"biological_target": "Tyrosine-protein kinase Lck (Homo sapiens, UniProt P06239)", "sequence (P06239 whole entry)": "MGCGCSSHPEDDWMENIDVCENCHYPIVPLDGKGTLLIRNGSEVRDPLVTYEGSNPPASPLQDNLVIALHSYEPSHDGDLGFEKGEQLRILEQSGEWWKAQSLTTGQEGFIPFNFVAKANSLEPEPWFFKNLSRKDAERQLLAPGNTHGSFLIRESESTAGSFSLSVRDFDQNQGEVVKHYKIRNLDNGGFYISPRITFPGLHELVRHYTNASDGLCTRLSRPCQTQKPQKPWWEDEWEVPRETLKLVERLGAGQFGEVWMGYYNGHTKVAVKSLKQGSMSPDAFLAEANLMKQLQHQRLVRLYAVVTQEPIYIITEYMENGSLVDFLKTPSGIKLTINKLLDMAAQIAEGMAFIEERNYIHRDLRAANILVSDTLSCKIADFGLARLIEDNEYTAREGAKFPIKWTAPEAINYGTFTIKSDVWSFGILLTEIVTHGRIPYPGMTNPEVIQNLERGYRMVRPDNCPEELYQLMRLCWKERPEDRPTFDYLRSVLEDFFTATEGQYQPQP", "assay": "Inhibition of LCK (unknown origin)"}, "[22]": {"biological_target": "Tyrosine-protein kinase SYK (Homo sapiens, UniProt P43405)", "assay": "Inhibition of SYK (unknown origin)"}, "[23]": {"biological_target": "Leucine-rich repeat serine/threonine-protein kinase 2 (Homo sapiens, UniProt Q5S007)", "assay": "Inhibition of LRRK2 (unknown origin)"}}, "note": "Values joined by “and” are separate entries in the source; they are usually repeats but may differ in a detail not shown here. Identical values can stand only once.", "data": [{"smiles": "COc1ncc(-c2cc3c(c(NC(=O)CN4CCOCC4)c2)COC3)cc1NS(C)(=O)=O", "values": [{"measurement": "AUC(0-inf)", "setting": "[1]", "value": 673, "unit": "ng·h/mL"}, {"measurement": "IC50", "setting": "[2]", "value": "> 10", "unit": "µM"}, {"measurement": "IC50", "setting": "[3]", "value": "> 10", "unit": "µM"}, {"measurement": "half-life", "setting": "[4]", "value": 1.3, "unit": "h"}, {"measurement": "Vd", "setting": "[5]", "value": 1.1, "unit": "L/kg"}, {"measurement": "IC50", "setting": "Sphingosine kinase 2", "value": "> 10", "unit": "µM"}, {"measurement": "IC50", "setting": "[6]", "value": "0.158 to 0.251 µM and 0.25 µM"}, {"measurement": "concentration at 1 h", "setting": "[7]", "value": 520, "unit": "nM"}, {"measurement": "IC50", "setting": "[8]", "value": "> 10", "unit": "µM"}, {"measurement": "IC50", "setting": "[9]", "value": "> 10", "unit": "µM"}, {"measurement": "IC50", "setting": "[10]", "value": "> 10", "unit": "µM"}, {"measurement": "Drug uptake(free)", "setting": "[11]", "value": 0.22, "unit": "µM"}, {"measurement": "IC50", "setting": "[12]", "value": "> 10", "unit": "µM"}, {"measurement": "AUC(0-inf)", "setting": "[13]", "value": 2620, "unit": "ng·h/mL"}, {"measurement": "AUC", "setting": "[14]", "value": 673, "unit": "ng·h/mL"}, {"measurement": "IC50", "setting": "[15]", "value": "> 10", "unit": "µM"}, {"measurement": "IC50", "setting": "[16]", "value": "> 10", "unit": "µM"}, {"measurement": "AUC(0-inf)", "setting": "[17]", "value": 454, "unit": "ng·h/mL"}, {"measurement": "pIC50", "setting": "[18]", "value": "< 5"}, {"measurement": "IC50", "setting": "[19]", "value": "> 10", "unit": "µM"}, {"measurement": "IC50", "setting": "[20]", "value": "> 10", "unit": "µM"}, {"measurement": "IC50", "setting": "[21]", "value": "> 10", "unit": "µM"}, {"measurement": "IC50", "setting": "[22]", "value": "> 10", "unit": "µM"}, {"measurement": "IC50", "setting": "[23]", "value": "> 10", "unit": "µM"}]}]}
